Screens (PubChem BioAssay)
An excerpt weighted towards active compounds, which were near 1.7% of everything screened.
Dynein transport: dynein cargo transport inhibition; 3617.4 mouse cells, GR-EGFP nuclear translocation imaging; test concentration mostly 20 µM; stimulated with dexamethasone, 1 µM; active compounds read low; z-score, hits read low; 0.47% of 220,000 active; AID 1381;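 active = plate z-score of nuclear minus cytoplasmic receptor signal below a set negative limit, without overly bright fluorescence or cell loss, cut at about -3.5 in these data, passing the limit was not always enough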;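 note: z-score of nuclear minus cytoplasmic ring GR-EGFP intensity difference per well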
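medium = tetracycline-free induction medium containing charcoal-stripped FBS | probe or stimulus = dexamethasone, 1.0 µM final | timing = 48 h induction, then 1 h compound, then 30 min agonist, 37 °C | detection = automated 10x imaging of fixed Hoechst-stained cells | read-out basis = nuclear versus cytoplasmic GR-EGFP signal, averaged per well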
EP2 mod: modulators of human EP2 prostaglandin E2 receptor | P43116 | EP2-expressing cells, cAMP HTRF FRET, PGE2 co-stimulation | induction, % at 25 µM | 0.83% of 260,000 active;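 active = compounds whose cAMP rise, as percent of the full-agonist control response, exceeds 60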;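 note: rat C6 glioma line stably carrying human EP2 under a CMV promoter; the protocol text gives 20 µM as final concentration; 100% = response of wells given 1 µM PGE2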
Target sequence (P43116 whole entry, looked up): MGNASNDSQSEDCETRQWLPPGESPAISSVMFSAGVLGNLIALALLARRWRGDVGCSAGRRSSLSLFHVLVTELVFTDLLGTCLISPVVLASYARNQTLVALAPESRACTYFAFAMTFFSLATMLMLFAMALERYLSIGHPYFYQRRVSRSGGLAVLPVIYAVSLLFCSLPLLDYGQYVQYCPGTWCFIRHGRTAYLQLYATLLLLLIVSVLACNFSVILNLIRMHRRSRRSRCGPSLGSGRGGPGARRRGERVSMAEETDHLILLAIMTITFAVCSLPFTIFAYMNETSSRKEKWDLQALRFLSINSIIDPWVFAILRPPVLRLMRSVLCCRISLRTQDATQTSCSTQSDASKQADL
Hsp70 act: switches on Hsp70 transcription. 0.04% of 200,000 active. HeLa Hsp70 promoter luciferase reporter, luminescence; scaled: vehicle 0, proteasome-inhibitor control 100%. activation, % at 10 µM. AID 1203;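 active = activation above the mean across all tested compounds plus 3 SD, cutoff set per campaign, cut at about 5.5% in these data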;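 note: 100% = MG132 at 30 µM as the positive control and 0% = DMSO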
EP2 antag: blocks the human prostaglandin E2 receptor EP2; P43116; C6 glioma cells expressing human EP2, cAMP TR-FRET; cells stimulated with saturating PGE2; inhibition, % at 25 µM; 0.52% of 260,000 active; AID 1422;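 active = percent inhibition above 40 after rounding to a whole number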;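 note: rat C6 glioma host cells with rolipram phosphodiesterase inhibitor present; the protocol text gives 20 µM as final concentration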
* marks the source's active call; other numbers are inactive results; . = no result shown; + = active, no number; ! = repeats disagree.

SMILES | Dynein transport | EP2 mod | Hsp70 act | EP2 antag
COc1cc(C2Nc3cccc4cccc(c34)N2)cc(OC)c1O | -3.71* | -18.7 | -0.3 | 6.2
Cc1cc(SCC(=O)c2ccc(Br)cc2)cc(C)[o+]1 | . | 16.0 | . | 48.2*
C[c-]1[c-](C)[c-](C)[c-](C)[c-]1C.[Fe].c1cc2nccc(N3CCCC3)[c-]2c1 (configuration not stated) | 0.524 | -3.0 | . | 55.1*!
Cc1cc(=O)oc2c3c4c(cc12)OCCN4CCC3 | -0.339 | -12.7 | -0.4 | 11.2
COc1ccc(C(c2nnnn2C2CCCCC2)N2CCN(c3ccccc3F)CC2)cc1OC (configuration not stated) | . | -4.4 | . | 13.0
Cc1noc(-c2ccccc2OC(=O)c2ccccc2)n1 | 0.297 | 64.1* | -0.2 | 5.8
CSC(=[SH+])[N-]N=C(c1ccccn1)c1ccccn1.[Cu][Br] | . | -64.1 | . | 107.9*
CCOC(=O)CSc1ccc(C(=O)Nc2ccc(Cl)cc2)cn1 | 0.969 | -46.9 | 0.0 | 41.0*
Cc1cc(OCc2nc(-c3ccc(NC(=O)c4cccnc4)cc3)no2)ccc1Cl | 0.228 | -3.3 | -0.1 | 5.5
Cc1cc(C(F)(F)F)nn1CC(=O)NNC(=S)Nc1ccc(Cl)cc1 | -1.19 | 1.5 | 3.0 | 196.1*
C/C(N[O-])=C(\C)[N+]([O-])=[Cu].C/C(N[O-])=C(\C)[N+]([O-])=[Cu].CC(=N\[O-])/C(C)=N/[O-].CC(=N\[O-])/C(C)=N/[O-] | . | -15.8 | . | 55.8*
O=CN/C=C/c1cc(O)ccc1O | 0.617 | -44.3 | . | 111.4*
O=C(/C=C/c1ccccc1)NCCc1c[nH]c2ccccc12 | . | -133.6 | . | 74.2*
COc1cc2nc(N(C)CCCNC(=O)C3CCCO3)nc(N)c2cc1OC (configuration not stated) | . | -10.4 | 0.3 | 14.9
O=C(Nc1ccc(S(=O)(=O)N2CCOCC2)cc1)c1ccc([N+](=O)[O-])o1 | -2.95 | -42.9 | . | 49.1*
c1ccc(Cn2ncc3ccccc32)cc1 | -0.372 | 34.5 | -0.2 | 11.3
CC(=O)N(Cc1ccccc1)c1nc(-c2ccccc2)cs1 | 0.0375 | 64.3* | 0.1 | 7.6
O=C(Nc1cccc(O)c1)c1cc(-c2ccc(Cl)cc2Cl)on1 | . | -34.2 | . | 8.2
CCOC(=O)CSc1ccc(C(=O)Nc2ccc(OC)cc2)cn1 | 2.93 | 4.0 | -0.1 | 28.5
CC1(C)N=C(N)N=C(N)N1c1cccc(OCc2cccc([N+](=O)[O-])c2)c1 | . | 10.4 | . | 47.4*
CCn1c(SCC(=O)Nc2sc3c(c2C(N)=O)CCC3)nc2ccccc2c1=O | . | -59.1 | . | 17.4
Cc1cc(C)cc(NS(=O)(=O)c2ccc(NC(=S)NC(=O)c3cccs3)cc2)c1 | 0.0173 | -86.9 | -0.5 | 41.9*
COc1ccc2cc(C)c3nn(CC(=O)N4CCCCC4C)c(=O)n3c2c1 (configuration not stated) | . | -46.3 | . | 2.5
Cn1c(-c2ccc([N+](=O)[O-])cc2)nc2ccccc21 | 0.776 | 8.5 | 0.4 | 6.9
CC(C)c1ccc(NC(=O)COc2ccccn2)cc1 | 0.924 | -16.5 | -0.1 | 95.0*
SMILES | Dynein transport | EP2 mod | Hsp70 act | EP2 antag
CC(C)N1CCC(NC(=O)Cn2c(-c3cccs3)cc3cccnc32)CC1 | . | -3.6 | . | 11.2
CC1=C/C(=N\OS(=O)(=O)c2ccccc2)C(C(C)C)=CC1=O | -4.72* | -66.8 | 0.0 | 28.1
Cc1ncsc1C(=O)N[C@H](Cn1nnc2ccccc21)C(C)C | . | -21.1 | . | .
COc1ccc(/C=C/C(=O)c2cc(F)ccc2OC(=O)c2ccccc2)cc1OC | -2.01 | . | 5.3 | 18.1
CCOc1ccc(-c2cc(-c3ccc(OC)c(OC)c3)c(C#N)c(N)n2)cc1 | . | 79.6* | . | 11.5
Cc1ccc(-n2c(SCC(=O)N3CCCC(C)C3)nnc2-c2ccco2)cc1 (configuration not stated) | . | 16.4 | . | 93.2*
CC1=C/C(=N\OS(=O)(=O)c2ccccc2)C(C)=CC1=O | -3.38 | -24.0 | 0.3 | 132.8*
COc1cccc(NC(=O)CSc2nc3cc(OC)ccc3cc2C#N)c1 | . | 66.6* | . | 6.2
CCC(=O)N(Cc1ccccc1Cl)Cc1cc2cc(C)c(C)cc2[nH]c1=O | . | 21.8 | . | 9.9
CCC(=O)Nc1ccc2c(c1)C(=O)OC2 | . | -16.4 | . | 9.9
CCOc1ccc(S(=O)(=O)N(C)C)cc1-c1nc2c(C(C)(C)C)nn(C)c2c(=O)[nH]1 | 0.593 | 14.4 | -0.5 | 36.5
Cc1c(Cl)sn(-c2ccc(Cl)cc2)c1=O | -4.56* | -59.2 | 0.9 | 117.1*
c1ccc2c[n+](CCCC[n+]3ccc4ccccc4c3)ccc2c1 | . | -5.3 | . | 43.5*
COc1ccc(CN2CCC(CNC(=O)c3cnccn3)CC2)cc1 | . | -17.5 | . | .
Cc1csc(NC(=O)CSc2nnc(-c3ccc(F)cc3)o2)n1 | . | -2.7 | . | 8.2
Cc1nc(SCC(=O)Nc2ccc(F)cc2)nc2c1CCCC2 | . | -82.3 | . | 54.2*
COc1ccc(-n2nnnc2SCC(=O)Nc2c(C)cccc2C)cc1OC | . | 5.7 | . | 13.2
COc1ccc(OC)c(C2CC(c3ccc(NS(C)(=O)=O)cc3)=NN2C(C)=O)c1 (configuration not stated) | . | -12.9 | . | 5.2
CCN1/C(=C/C=C/C(C)=C/C=C/c2sc3ccccc3[n+]2CC)Sc2ccccc21 | . | -96.6 | . | 16.6
CCNc1nc(SCc2ccccc2)nc(N2CCOCC2)n1 | 1.01 | 63.0* | -0.3 | 7.1
Cc1nc(Cl)sc1C(=O)O | 1.8 | 21.9 | 0.0 | 3.2
c1cc2c(cnc3cscc32)s1 | 1.42 | -48.2 | -0.3 | 42.2*
CCOC(=O)c1ccc(N2C(=O)CC(Sc3nnc(C)s3)C2=O)cc1 (configuration not stated) | -3.53* | -3.4 | 0.3 | 10.4
O=[N+]([O-])c1ccccc1N/N=C/c1c[nH]c2ccccc12 | -0.681 | -9.8 | -0.2 | 21.9
Cc1ccc(-c2cc(C(=O)Nc3cccnc3)c3ccccc3n2)o1 | -4.45* | -28.4 | -0.2 | 7.3
COc1ccc2[nH]c(=O)c(CN(CCO)S(=O)(=O)c3ccccc3F)cc2c1 | . | -7.9 | . | 1.8
COC(=O)/C(=C\c1ccc(-c2cc(Cl)ccc2Cl)o1)C(C)=O | . | -97.5 | . | 50.5*
O=C1N/C(=N/O)S/C1=C/c1cccc([N+](=O)[O-])c1 | 0.39 | -36.2 | -0.2 | 3.8
Cc1cc(C)nc(SCC(=O)Nc2cccc(Cl)c2)n1 | . | -42.9 | . | 8.1
Cc1ccc(CN(Cc2cc3cc(C)cc(C)c3[nH]c2=O)Cc2nnnn2Cc2ccco2)cc1 | . | 18.1 | . | 9.8
